Data set [1] has as its system P. mirabilis ATCC 25933. As to the kind of experiment: MIC, microbroth dilution in Mueller-Hinton broth. Particulars: Proteus mirabilis, ATCC25933, read-out: MIC PM. In kind it is cell-based. (In broth dilution the organism is exposed to a series of concentrations in liquid medium.)
The subject of data set [2] is E. faecalis ATCC33186. Put plainly: MIC, microbroth dilution in Mueller-Hinton broth. In kind it is cell-based. Conditions: Enterococcus faecalis, ATCC33186, read-out: MIC EF. In short, it runs like this: (§1)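 CLSI broth microdilution in cation-adjusted Mueller-Hinton broth. Inocula were grown from MH agar colonies in MH broth, with a final inoculum of 10^5 CFU/ml. Test compound final range was 200–0.2 µg/ml, incubated 37°C for 18–20 h. MIC was the lowest concentration preventing visible growth. Runs were at least duplicate, and the mean MIC was reported.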

In data set [3] the test system is P. aeruginosa PA01. As to the kind of experiment: MIC, microbroth dilution in Mueller-Hinton broth. In kind it is cell-based, Pseudomonas aeruginosa. Conditions: for MIC: Pseudomonas aeruginosa.
The subject of data set [4] is S. aureus -ATCC29213 (MSSA). Put plainly: MIC, microbroth dilution in Mueller-Hinton broth. Conditions: Staphylococcus aureus, read-out: MIC MSSA. In kind it is cell-based. In short, it runs like this: as §1
In data set [5] the test system is S. pneumoniae R6. As to the kind of experiment: MIC, microbroth dilution in Mueller-Hinton broth. Conditions: Streptococcus pneumoniae, R6, read-out: MIC SP. The data set is classed as cell-based. In short, it runs like this: as §1
Data set [6] can be described thus: Relative binding affinity. The data set is classed as physicochemical. In short, it runs like this:
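Chelator:Fe(III) stoichiometry was found by the continuous variation method. The apparent iron constant came from the drop in 460 nm absorbance of the preformed test compound–Fe(III) complex as EDTA concentration was raised. pM was calculated as –log free [Fe3+].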

In data set [7] the test system is E. coli ATCC 35218 (Low-level TEM-1). As to the kind of experiment: MIC with and without clavulanic acid. In kind it is cell-based. Conditions: with clavulanic acid (6 µg/ml). In short, it runs like this:
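Mueller-Hinton broth microdilution per CLSI, run in parallel without and with the β-lactamase inhibitor clavulanic acid (6 µg/ml). MH-broth-grown inoculum was at 10^5 CFU/ml final, with test compound at 200–0.2 µg/ml final. Incubation was 37°C, 18–20 h, and the visible-growth endpoint was read. At least duplicate determinations; the mean MIC was reported.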

In data set [8] the test system is E. coli BW25113. As to the kind of experiment: MIC, microbroth dilution in Mueller-Hinton broth. In kind it is cell-based, Escherichia coli.
Data set [9] relates to P. vulgaris ATCC 33420. As to the kind of experiment: MIC, microbroth dilution in Mueller-Hinton broth. The data set is classed as cell-based. Conditions: Proteus vulgaris, ATCC33420, read-out: MIC PV.
In data set [10] the test system is B. subtilis ATCC23857. Put plainly: MIC, microbroth dilution in Mueller-Hinton broth. The data set is classed as cell-based. Conditions: Bacillus subtilis, ATCC23857, read-out: MIC BS. In short, it runs like this: as §1
The test system of data set [11] is S. pyogenes ATCC700294. Put plainly: MIC, microbroth dilution in Mueller-Hinton broth. The data set is classed as cell-based. Conditions: Streptococcus pyogenes, ATCC700294, read-out: MIC SPy. In short, it runs like this:
as §1

The subject of data set [12] is E. coli BW25113 ΔampC derivative JW4111-2. The data set is classed as cell-based, Escherichia coli.
Data set [13] deals with S. aureus NRS 70 (MRSA). As to the kind of experiment: MIC, microbroth dilution in Mueller-Hinton broth. The data set is classed as cell-based. Conditions: Staphylococcus aureus, MRSA|NRS70, read-out: MIC MRSA. In short, it runs like this:
as §1

Data set [14] has as its system E. coli BW25113 ΔtolC derivative JW5503-1. As to the kind of experiment: MIC, microbroth dilution in Mueller-Hinton broth. In kind it is cell-based, Escherichia coli. Conditions: for MIC: Escherichia coli.
The test system of data set [15] is B. anthracis sterne. Put plainly: microbe, parasite or virus in culture. Particulars: Bacillus anthracis, read-out: MIC BA. The data set is classed as cell-based.
For data set [16] the following is noted: cited from earlier work.

This is an account of results in article PMC5116011 (The Journal of antibiotics, 2016).

Values after ≈ are worked out from the molar mass of the structure shown. Where two headings read alike, the source gives them in different places.

The Kd is the constant that tells how readily two partners part at equilibrium.

Consider `CC1(C)SC2C(NC(=O)C(NC(=O)C3=C(O)C(Cc4ccsc4)NC3=O)c3ccccc3)C(=O)N2C1C(=O)O` (stereo not shown) [Compound 2916], for which the MIC was found to be 6.25 µg/mL (≈ 11 µM) in data set [1]; 25 µg/mL (≈ 43.8 µM) in data set [2]; 25 µg/mL (≈ 43.8 µM) in data set [3] (PA01, read-out: MIC PA); 25 µg/mL (≈ 43.8 µM) in data set [3] (PA01, read-out: MIC PA MH); 25 µg/mL (≈ 43.8 µM) in data set [3] (PA01, read-out: MIC PA MH+BP); 12.5 µg/mL (≈ 21.9 µM) in [3] (PA01, read-out: MIC PA MH+CCCP). Besides, the MIC in data set [4] was under 0.2 µg/mL; in data set [5], under 0.2 µg/mL; in [8] (Escherichia coli, BW25113, read-out: MIC EC, E. coli BW25113, Mueller-Hinton broth (Table 2)), 50 µg/mL (≈ 87.6 µM); in data set [9], 6.25 µg/mL (≈ 11 µM); in [10], 1.56 µg/mL (≈ 2.73 µM); in data set [11], 0.39 µg/mL (≈ 0.683 µM). Besides, the MIC in [12] (Escherichia coli, BW25113, read-out: MIC ECΔampC −) worked out at 6.25 µg/mL (≈ 11 µM); in [13] it was 50 µg/mL (≈ 87.6 µM); in [14] (BW25113, read-out: MIC ECΔtolC), 1.56 µg/mL (≈ 2.73 µM); in [14] (BW25113, read-out: MIC ECΔtolC MH), 1.56 µg/mL (≈ 2.73 µM); in data set [14] (BW25113, read-out: MIC ECΔtolC MH+BP), 1.56 µg/mL (≈ 2.73 µM); in [15] it was 1.56 µg/mL (≈ 2.73 µM). Also, in [3] (P. aeruginosa PA01, MH broth with 30 µg/ml 2,2′-bipyridyl and 50 µg/ml CCCP), the “MIC PA MH+BP/CCCP” value was found to be 6.25 µg/mL (≈ 11 µM). Further, the “MIC PA +” value in [3] (P. aeruginosa PA01, with clavulanic acid (6µg/ml)) came to 6.25 µg/mL. For the same compound, in data set [6] (10^−5 M total iron chelator and 10^−6 M total Fe^3+ at pH 7.4), the “pM (–log [Fe^3+])” value amounted to 20.3. Besides, the “apparent binding constant (Kd, app) for iron (III)” value in [6] (EDTA competition, MeOH:Tris buffer, pH 7.4 (98:2), 3:1 complex) is 0.55 × 10^−29 M^3. Moreover, the “MIC ATCC 35218 (Low-level TEM-1) + CLV” value in [7] was determined as 25 µg/mL. In addition, the “MIC EC MH+BP/CCCP” value in data set [8] (E. coli BW25113, MH broth with 30 µg/ml 2,2′-bipyridyl and 50 µg/ml CCCP) came to 12.5 µg/mL (≈ 21.9 µM). In addition, in [8] (E. coli BW25113, with clavulanic acid (6µg/ml)), the “MIC EC +” value came out at 12.5 µg/mL. In addition, in data set [12] ({}), the “MIC ECΔampC +” value amounted to 3.13 µg/mL. For the same compound, the “MIC ECΔtolC MH+BP/CCCP” value in data set [14] ({}) was found to be 0.78 µg/mL (≈ 1.37 µM). Besides, the “MIC ECΔtolC MH+CCCP” value in data set [14] ({}) was determined as 0.78 µg/mL (≈ 1.37 µM).
As to `CN1[C@@H]([C@H]2CSC(c3ccccc3O)=N2)SC[C@H]1C(=O)O` [pyochelin], the pM in data set [16] (pyochelin, ref [43], [44]) is 6. Moreover, the Kd in data set [16] (read-out: Kd for iron, pyochelin, ref [43], [44]) was 10 µM.
Turning to pyoverdin, the pM in [16] (P. aeruginosa pyoverdin, ref [45], [46]) was 27.
